Measured values taken from ChEMBL document CHEMBL3351355, “Structure-affinity/activity relationships of 1,4-dioxa-spiro[4.5]decane based ligands at α1 and 5-HT1A receptors” (Eur J Med Chem, 2014).

Assays:
[1] = target: T1, Alpha-1B adrenergic receptor (Rattus norvegicus) (UniProt P15823); experiment: Antagonist activity at alpha1B adrenoceptor in Wistar rat spleen assessed as phenylephrine-induced contractions after 30 mins
T1 sequence (whole entry): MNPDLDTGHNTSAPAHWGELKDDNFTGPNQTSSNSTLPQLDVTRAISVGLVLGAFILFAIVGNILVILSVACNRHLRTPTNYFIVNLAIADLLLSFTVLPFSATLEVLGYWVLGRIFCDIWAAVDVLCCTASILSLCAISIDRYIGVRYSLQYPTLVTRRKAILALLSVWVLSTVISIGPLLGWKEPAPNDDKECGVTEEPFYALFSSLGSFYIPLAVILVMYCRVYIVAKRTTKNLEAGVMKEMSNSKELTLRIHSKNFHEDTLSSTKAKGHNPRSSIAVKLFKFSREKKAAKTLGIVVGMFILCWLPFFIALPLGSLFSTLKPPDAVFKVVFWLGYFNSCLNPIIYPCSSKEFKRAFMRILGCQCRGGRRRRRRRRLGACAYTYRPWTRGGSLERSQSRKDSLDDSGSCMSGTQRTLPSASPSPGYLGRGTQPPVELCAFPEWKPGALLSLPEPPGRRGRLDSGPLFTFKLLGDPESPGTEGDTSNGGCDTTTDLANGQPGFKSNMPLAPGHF
In short: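 Spleen strips (bisected longitudinally) in Krebs with 4 µM propranolol, 1 g resting tension, 2 h equilibration. Cumulative phenylephrine curves recorded isometrically at 30 min intervals, the first discarded and the second used as control. Antagonist pre-equilibrated 30 min before a repeat agonist curve.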

[2] = target: T2, Alpha-1A adrenergic receptor (Homo sapiens, UniProt P35348); experiment: Displacement of [3H]prazosin from human recombinant alpha1A adrenoceptor expressed in CHO cells after 30 mins by liquid scintillation counting
T2 sequence (P35348 whole entry): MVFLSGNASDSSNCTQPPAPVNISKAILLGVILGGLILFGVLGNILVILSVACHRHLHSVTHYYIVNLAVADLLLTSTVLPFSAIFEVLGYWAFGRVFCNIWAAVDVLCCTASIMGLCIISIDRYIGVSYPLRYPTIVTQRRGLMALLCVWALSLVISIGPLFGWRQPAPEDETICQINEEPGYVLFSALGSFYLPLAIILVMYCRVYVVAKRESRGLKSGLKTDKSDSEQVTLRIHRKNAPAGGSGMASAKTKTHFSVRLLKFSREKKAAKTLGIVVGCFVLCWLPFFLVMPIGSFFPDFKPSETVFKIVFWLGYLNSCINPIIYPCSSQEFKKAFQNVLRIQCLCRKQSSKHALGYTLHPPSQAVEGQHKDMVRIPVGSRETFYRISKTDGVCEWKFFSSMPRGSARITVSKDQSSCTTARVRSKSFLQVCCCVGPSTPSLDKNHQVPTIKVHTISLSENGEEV

[3] = target: T3, Alpha-1D adrenergic receptor (Rattus norvegicus) (UniProt P23944); experiment: Antagonist activity at alpha1D adrenoceptor in Wistar rat thoracic aorta assessed as noradrenaline-induced contractions after 30 mins
T3 sequence (whole entry): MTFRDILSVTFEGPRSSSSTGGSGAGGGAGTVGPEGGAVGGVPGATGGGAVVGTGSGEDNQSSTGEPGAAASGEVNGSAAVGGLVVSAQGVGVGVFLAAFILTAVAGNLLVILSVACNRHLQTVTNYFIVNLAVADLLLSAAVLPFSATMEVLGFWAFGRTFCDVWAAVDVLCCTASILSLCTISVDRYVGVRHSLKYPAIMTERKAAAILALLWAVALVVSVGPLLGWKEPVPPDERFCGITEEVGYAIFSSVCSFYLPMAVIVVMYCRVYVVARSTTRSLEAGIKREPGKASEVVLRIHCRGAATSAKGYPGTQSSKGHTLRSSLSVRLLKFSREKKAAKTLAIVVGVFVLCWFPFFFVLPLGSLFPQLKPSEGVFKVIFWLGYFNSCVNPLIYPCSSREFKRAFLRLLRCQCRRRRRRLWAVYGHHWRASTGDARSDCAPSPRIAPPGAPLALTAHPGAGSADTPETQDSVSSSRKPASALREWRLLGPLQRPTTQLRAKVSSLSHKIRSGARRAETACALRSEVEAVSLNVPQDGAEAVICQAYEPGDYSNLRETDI

[4] = target: T4, Alpha-1B adrenergic receptor (Homo sapiens, UniProt P35368); experiment: Displacement of [3H]prazosin from human recombinant alpha1B adrenoceptor expressed in CHO cells after 30 mins by liquid scintillation counting; format: cell-based
T4 sequence (P35368 whole entry): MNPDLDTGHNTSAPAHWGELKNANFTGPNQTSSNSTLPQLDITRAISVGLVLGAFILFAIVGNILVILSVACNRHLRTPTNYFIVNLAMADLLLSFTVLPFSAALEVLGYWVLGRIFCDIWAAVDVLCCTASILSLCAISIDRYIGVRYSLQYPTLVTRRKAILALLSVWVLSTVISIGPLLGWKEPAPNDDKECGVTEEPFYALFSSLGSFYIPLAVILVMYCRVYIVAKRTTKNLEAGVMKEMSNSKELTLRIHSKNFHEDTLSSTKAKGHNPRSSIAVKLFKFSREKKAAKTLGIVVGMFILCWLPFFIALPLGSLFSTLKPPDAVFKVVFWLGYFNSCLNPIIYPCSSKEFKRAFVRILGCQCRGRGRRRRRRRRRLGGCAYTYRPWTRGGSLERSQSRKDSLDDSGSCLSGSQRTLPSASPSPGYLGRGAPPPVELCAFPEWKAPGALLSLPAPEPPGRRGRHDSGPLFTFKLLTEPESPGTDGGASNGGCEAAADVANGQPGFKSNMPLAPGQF
In short: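 CHO cells were stably transfected by electroporation with each human α1 subtype. Membranes (70 µg protein) were incubated in 50 mM Tris pH 7.4 with 0.1–0.4 nM [3H]prazosin and competitor (1 pM–1 µM) for 30 min at 25 °C. Nonspecific binding with 10 µM tamsulosin. Filtration and scintillation counting. pKi from 2–3 experiments in duplicate.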

[5] = species on record: Rattus norvegicus; experiment: Selectivity ratio of Kb for alpha1B adrenoceptor in Wistar rat spleen to Kb for alpha1A adrenoceptor in Wistar rat vas deferans; format: tissue-based
[6] = species on record: Rattus norvegicus; experiment: Selectivity ratio of Kb for alpha1D adrenoceptor in Wistar rat thoracic aorta to Kb for alpha1A adrenoceptor in Wistar rat vas deferans; format: tissue-based

COc1ccccc1N1CCN(CC2COC3(CCN(S(C)(=O)=O)CC3)O2)CC1 (centres undefined)
pKb [1]: 7.46 | Ki [2]: 18.6 nM | pKb [3]: 7.18 | Ki [4]: 363 nM | Ratio [5]: 1.12 | Ratio [6]: 0.59

COc1ccccc1N1CCN(CC2COC3(CCN(S(=O)(=O)c4ccccc4)CC3)O2)CC1 (centres undefined)
pKb [1]: 7.94 | Ki [2]: 7.94 nM | pKb [3]: 7.05 | Ki [4]: 85.1 nM | Ratio [5]: 2.88 | Ratio [6]: 0.37

COc1ccccc1N1CCN(CC2COC3(CCNCC3)O2)CC1 (centres undefined)
pKb [1]: 7.78 | Ki [2]: 49 nM | pKb [3]: 6.89 | Ki [4]: 42.7 nM | Ratio [5]: 1.09 | Ratio [6]: 0.14

COc1ccccc1N1CCN(CC2COC3(CCOCC3)O2)CC1 (centres undefined)
pKb [1]: 7.17 | Ki [2]: 17 nM | pKb [3]: 7.33 | Ki [4]: 324 nM | Ratio [5]: 0.41 | Ratio [6]: 0.6

COc1ccccc1N1CCN(CC2COC3(CCN(S(=O)(=O)c4ccc(C)cc4)CC3)O2)CC1 (centres undefined)
pKb [1]: 7.91 | Ki [2]: 4.57 nM | pKb [3]: 6.96 | Ki [4]: 8.32 nM | Ratio [5]: 3.23 | Ratio [6]: 0.36

COc1ccccc1N1CCN(CC2COC3(CCN(C(C)=O)CC3)O2)CC1 (centres undefined)
pKb [1]: 7.72 | Ki [2]: 60.3 nM | pKb [3]: 6.48 | Ki [4]: 1000 nM | Ratio [5]: 3.55 | Ratio [6]: 0.2

COc1ccccc1N1CCN(CC2COC3(CCN(S(=O)(=O)c4ccc(OC(F)(F)F)cc4)CC3)O2)CC1 (centres undefined)
pKb [1]: 7.74 | Ki [2]: 8.91 nM | pKb [3]: 7.37 | Ki [4]: 148 nM | Ratio [5]: 5.75 | Ratio [6]: 2.45

COc1ccccc1N1CCN(CC2COC3(CCN(C(=O)NC(C)(C)C)CC3)O2)CC1 (centres undefined)
pKb [1]: 7.42 | Ki [2]: 12.6 nM | pKb [3]: 6.53 | Ki [4]: 129 nM | Ratio [5]: 0.61 | Ratio [6]: 0.08

COc1ccccc1N1CCN(CC2COC3(CCN(S(=O)(=O)c4ccc([N+](=O)[O-])cc4)CC3)O2)CC1 (centres undefined)
pKb [1]: 7.75 | Ki [2]: 5.25 nM | pKb [3]: 8.02 | Ki [4]: 110 nM | Ratio [5]: 1.02 | Ratio [6]: 1.9

COc1ccccc1N1CCN(CC2COC3(CCN(C(=O)C4CCCN4)CC3)O2)CC1 (centres undefined)
pKb [1]: 7.86 | Ki [2]: 11.7 nM | pKb [3]: 6.71 | Ki [4]: 158 nM | Ratio [5]: 2.69 | Ratio [6]: 0.19

COc1ccccc1N1CCN(CC2COC3(CCN(C(=O)C4CCCCC4)CC3)O2)CC1 (centres undefined)
pKb [1]: 7.33 | Ki [2]: 30.9 nM | pKb [3]: 7.02 | Ki [4]: 110 nM | Ratio [5]: 2.4 | Ratio [6]: 1.17

COc1ccccc1N1CCN(CC2COC3(CCN(c4ccccc4)CC3)O2)CC1 (centres undefined)
pKb [1]: 7.56 | Ki [2]: 6.46 nM | pKb [3]: 7.43 | Ki [4]: 155 nM | Ratio [5]: 0.6 | Ratio [6]: 0.44

COc1ccccc1N1CCN(CC2COC3(CCS(=O)(=O)CC3)O2)CC1 (centres undefined)
pKb [1]: 7.66 | Ki [2]: 9.77 nM | pKb [3]: 7.2 | Ki [4]: 288 nM | Ratio [5]: 2.09 | Ratio [6]: 0.72

COc1ccccc1N1CCN(CC2COC3(CCN(Cc4ccccc4)CC3)O2)CC1 (centres undefined)
pKb [1]: 7.18 | Ki [2]: 6.76 nM | pKb [3]: 8.6 | Ki [4]: 16.6 nM | Ratio [5]: 0.29 | Ratio [6]: 7.58

COc1ccccc1N1CCN(CC2COC3(CCN(C(=O)c4ccco4)CC3)O2)CC1 (centres undefined)
pKb [1]: 7.69 | Ki [2]: 21.4 nM | pKb [3]: 7.38 | Ki [4]: 158 nM | Ratio [5]: 1.82 | Ratio [6]: 0.89

COc1ccccc1N1CCN(CC2COC3(CCSCC3)O2)CC1 (centres undefined)
pKb [1]: 7.63 | Ki [2]: 8.51 nM | pKb [3]: 6.84 | Ki [4]: 141 nM | Ratio [5]: 1.07 | Ratio [6]: 0.17

COc1ccccc1N1CCN(CC2COC3(CCN(S(=O)(=O)c4cccc([N+](=O)[O-])c4)CC3)O2)CC1 (centres undefined)
pKb [1]: 8.14 | Ki [2]: 3.02 nM | pKb [3]: 7.98 | Ki [4]: 69.2 nM | Ratio [5]: 1.48 | Ratio [6]: 1.02

COc1ccccc1N1CCN(CC2COC3(CCN(C(=O)Nc4ccccc4)CC3)O2)CC1 (centres undefined)
pKb [1]: 8.18 | Ki [2]: 12 nM | pKb [3]: 7.26 | Ki [4]: 81.3 nM | Ratio [5]: 9.12 | Ratio [6]: 1.09

COc1ccccc1N1CCN(CC2COC3(CCN(S(=O)(=O)c4ccc(Cl)cc4)CC3)O2)CC1 (centres undefined)
pKb [1]: 7.36 | Ki [2]: 6.46 nM | pKb [3]: 7.37 | Ki [4]: 69.2 nM | Ratio [5]: 1.32 | Ratio [6]: 1.35

COc1ccccc1N1CCN(CC2COC3(CCCCC3)O2)CC1 (centres undefined)
pKb [1]: 6.72 | pKb [3]: 7.88 | Ki [4]: 126 nM | Ratio [5]: 0.87 | Ratio [6]: 12.6
